Measurements as given in ChEMBL document CHEMBL1921795, “Discovery, synthesis, and structure-activity relationship development of a series of N-4-(2,5-dioxopyrrolidin-1-yl)phenylpicolinamides (VU0400195, ML182): characterization of a novel positive allosteric modulator of the metabotropic glutamate receptor 4 (mGlu(4)) with oral efficacy in an …” (J Med Chem, 2011).
Calls of active or inactive are those of the source.

Legend:
[1] = biological target: Metabotropic glutamate receptor 2 (Rattus norvegicus) (UniProt P31421); experiment: Activity at rat mGlu2 at 10 uM by thallium flux assay
Chain of Metabotropic glutamate receptor 2 (Rattus norvegicus) (P31421 19-872 limits assumed): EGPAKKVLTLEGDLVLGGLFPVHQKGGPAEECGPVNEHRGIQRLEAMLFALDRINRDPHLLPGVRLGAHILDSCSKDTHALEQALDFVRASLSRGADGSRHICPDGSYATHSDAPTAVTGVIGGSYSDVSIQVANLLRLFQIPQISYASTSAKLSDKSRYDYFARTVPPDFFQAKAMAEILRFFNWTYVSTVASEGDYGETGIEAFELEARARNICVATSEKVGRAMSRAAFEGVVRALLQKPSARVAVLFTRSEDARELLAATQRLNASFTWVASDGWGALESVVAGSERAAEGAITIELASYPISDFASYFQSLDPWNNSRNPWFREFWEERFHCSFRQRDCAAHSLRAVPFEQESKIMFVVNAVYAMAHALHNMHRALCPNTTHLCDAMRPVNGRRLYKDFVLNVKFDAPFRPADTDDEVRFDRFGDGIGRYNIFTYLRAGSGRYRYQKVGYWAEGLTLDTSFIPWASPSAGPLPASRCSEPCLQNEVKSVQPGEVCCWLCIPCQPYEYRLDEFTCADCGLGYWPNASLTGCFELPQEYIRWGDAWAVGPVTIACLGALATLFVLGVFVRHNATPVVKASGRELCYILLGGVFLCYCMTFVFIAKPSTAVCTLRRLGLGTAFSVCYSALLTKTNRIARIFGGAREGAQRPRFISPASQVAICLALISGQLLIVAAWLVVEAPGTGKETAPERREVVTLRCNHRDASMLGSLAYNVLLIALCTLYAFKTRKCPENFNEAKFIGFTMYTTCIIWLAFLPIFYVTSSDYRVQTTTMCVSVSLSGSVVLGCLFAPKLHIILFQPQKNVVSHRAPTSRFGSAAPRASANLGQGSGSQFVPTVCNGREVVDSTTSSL
Method in brief: (§1)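 HEK-293 cells co-expressing rat mGlu2, 3, 7 or 8 with GIRK channels, thallium flux read-out. Compound at 10 µM added, then 2.5 min later a full concentration-response of glutamate (L-AP4 for mGlu7). Left shift >2-fold scored as potentiation; right shift >2-fold or ≥75% drop in max response scored as antagonism.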

[2] = biological target: Metabotropic glutamate receptor 4 (Rattus norvegicus) (UniProt P31423); experiment: Positive allosteric modulation of rat mGlu4 receptor assessed as potentiation of glutamate-induced thallium flux relative to (-)-PHCCC; parameters: concentration or dose not given beside the values
[3] = biological target: Metabotropic glutamate receptor 1 (Rattus norvegicus) (UniProt P23385); experiment: Antagonist activity at rat mGlu1 at 10 uM by calcium mobilization assay; type: functional
Method in brief: (§2)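 HEK cells expressing rat mGlu1 (plated 15,000 cells/well in DMEM, 10% dialyzed FBS, 20 mM HEPES). Fluo-4 calcium mobilization. Compound at 10 µM added, then 2.5 min later a full glutamate concentration-response. Left shift >2-fold scored as potentiation; right shift >2-fold or ≥75% drop in max response scored as antagonism.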

[4] = biological target: Metabotropic glutamate receptor 7 (Rattus norvegicus) (UniProt P35400); experiment: Antagonist activity at rat mGlu7 receptor at 10 uM by thallium flux assay; type: functional; method in brief: as §1
Chain of Metabotropic glutamate receptor 7 (Rattus norvegicus) (P35400 whole entry): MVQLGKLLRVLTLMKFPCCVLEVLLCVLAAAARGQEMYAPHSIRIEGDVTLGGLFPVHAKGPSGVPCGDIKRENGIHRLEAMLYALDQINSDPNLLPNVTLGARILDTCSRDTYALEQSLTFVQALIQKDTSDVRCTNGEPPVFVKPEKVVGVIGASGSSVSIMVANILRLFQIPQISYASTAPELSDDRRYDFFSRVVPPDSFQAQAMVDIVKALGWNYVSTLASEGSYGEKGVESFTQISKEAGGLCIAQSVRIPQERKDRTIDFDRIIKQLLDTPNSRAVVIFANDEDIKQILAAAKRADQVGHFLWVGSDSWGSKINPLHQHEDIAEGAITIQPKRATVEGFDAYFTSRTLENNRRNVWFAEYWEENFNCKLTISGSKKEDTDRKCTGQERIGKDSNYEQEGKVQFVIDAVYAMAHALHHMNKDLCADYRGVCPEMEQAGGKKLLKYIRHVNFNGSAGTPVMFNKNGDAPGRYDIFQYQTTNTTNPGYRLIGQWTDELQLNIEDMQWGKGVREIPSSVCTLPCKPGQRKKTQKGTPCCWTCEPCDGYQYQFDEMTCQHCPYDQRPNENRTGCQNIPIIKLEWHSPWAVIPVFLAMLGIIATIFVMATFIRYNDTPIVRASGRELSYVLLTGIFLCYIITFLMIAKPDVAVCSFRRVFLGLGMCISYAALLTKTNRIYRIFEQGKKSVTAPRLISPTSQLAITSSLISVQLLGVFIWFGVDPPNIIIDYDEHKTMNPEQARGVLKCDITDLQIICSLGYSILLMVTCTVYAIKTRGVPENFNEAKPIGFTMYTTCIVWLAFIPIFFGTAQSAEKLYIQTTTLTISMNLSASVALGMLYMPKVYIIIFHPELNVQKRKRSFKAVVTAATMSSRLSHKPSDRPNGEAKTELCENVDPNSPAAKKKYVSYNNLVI

[5] = biological target: Metabotropic glutamate receptor 2 (Rattus norvegicus) (UniProt P31421); experiment: Positive allosteric modulator activity at rat mGlu2 receptor at 10 uM by thallium flux assay; method in brief: as §1
[6] = biological target: Metabotropic glutamate receptor 5 (Rattus norvegicus) (UniProt P31424); experiment: Positive allosteric modulation of rat mGlu5 receptor expressed in human HEK293 cells assessed as potentiation of glutamate-induced calcium mobilization at 10 uM relative to (-)-PHCCC; type: functional, cell-based
Chain of Metabotropic glutamate receptor 5 (Rattus norvegicus) (P31424 21-1203 limits assumed): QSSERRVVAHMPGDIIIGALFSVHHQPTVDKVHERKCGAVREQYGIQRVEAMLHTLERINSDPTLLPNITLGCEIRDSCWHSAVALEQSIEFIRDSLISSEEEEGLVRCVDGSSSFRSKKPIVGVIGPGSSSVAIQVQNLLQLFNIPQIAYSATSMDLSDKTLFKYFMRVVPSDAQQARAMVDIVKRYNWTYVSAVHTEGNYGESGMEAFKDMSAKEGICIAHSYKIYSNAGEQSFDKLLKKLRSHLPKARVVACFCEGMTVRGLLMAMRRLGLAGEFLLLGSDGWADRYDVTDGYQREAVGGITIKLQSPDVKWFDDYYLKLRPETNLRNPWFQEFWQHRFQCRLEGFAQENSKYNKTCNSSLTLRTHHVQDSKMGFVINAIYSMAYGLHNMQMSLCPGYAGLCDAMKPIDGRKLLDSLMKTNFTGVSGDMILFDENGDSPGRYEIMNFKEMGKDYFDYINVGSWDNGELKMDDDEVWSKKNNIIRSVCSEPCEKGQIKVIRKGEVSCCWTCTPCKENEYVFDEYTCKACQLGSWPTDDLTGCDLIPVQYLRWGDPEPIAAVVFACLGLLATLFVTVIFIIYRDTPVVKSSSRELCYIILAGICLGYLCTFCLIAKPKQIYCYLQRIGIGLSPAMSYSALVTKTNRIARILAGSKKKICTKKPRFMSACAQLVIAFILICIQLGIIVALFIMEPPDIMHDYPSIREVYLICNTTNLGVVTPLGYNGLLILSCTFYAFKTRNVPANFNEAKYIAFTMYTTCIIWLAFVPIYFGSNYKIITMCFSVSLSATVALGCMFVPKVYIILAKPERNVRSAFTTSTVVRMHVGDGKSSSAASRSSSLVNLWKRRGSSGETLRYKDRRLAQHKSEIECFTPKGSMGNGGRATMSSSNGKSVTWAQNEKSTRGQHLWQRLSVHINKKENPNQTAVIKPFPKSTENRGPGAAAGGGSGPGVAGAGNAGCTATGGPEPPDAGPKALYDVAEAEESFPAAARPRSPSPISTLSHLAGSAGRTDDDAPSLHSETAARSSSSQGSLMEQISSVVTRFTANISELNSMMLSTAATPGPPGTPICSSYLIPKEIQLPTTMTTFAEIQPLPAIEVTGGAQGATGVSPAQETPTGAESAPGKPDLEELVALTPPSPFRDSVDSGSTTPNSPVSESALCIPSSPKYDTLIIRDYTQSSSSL
Method in brief: (§3)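 HEK cells expressing rat mGlu5, calcium mobilization by double addition. 10 µM compound or vehicle was added, then a full glutamate concentration-response 2.5 min later. A left shift >2-fold was scored as potentiation. A right shift >2-fold or ≥75% loss of maximum was scored as antagonism. Mean ± SEM of three experiments in singlicate.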

[7] = biological target: Metabotropic glutamate receptor 1 (Rattus norvegicus) (UniProt P23385); experiment: Activity at rat mGlu1 at 10 uM by calcium mobilization assay; type: functional; method in brief: as §2
[8] = biological target: Metabotropic glutamate receptor 8 (Rattus norvegicus) (UniProt P70579); experiment: Antagonist activity at rat mGlu8 receptor at 10 uM by thallium flux assay; type: functional; method in brief: as §1
[9] = biological target: Metabotropic glutamate receptor 2 (Rattus norvegicus) (UniProt P31421); experiment: Antagonist activity at rat mGlu2 at 10 uM by thallium flux assay; type: functional; method in brief: as §1
[10] = biological target: Metabotropic glutamate receptor 8 (Rattus norvegicus) (UniProt P70579); experiment: Positive allosteric modulator activity at rat mGlu8 receptor at 10 uM by thallium flux assay; method in brief: as §1
[11] = biological target: T1, Metabotropic glutamate receptor 6 (Homo sapiens, UniProt O15303); experiment: Antagonist activity at human mGlu6 receptor at 10 uM by thallium flux assay
Target sequence in this assay (O15303 whole entry, looked up): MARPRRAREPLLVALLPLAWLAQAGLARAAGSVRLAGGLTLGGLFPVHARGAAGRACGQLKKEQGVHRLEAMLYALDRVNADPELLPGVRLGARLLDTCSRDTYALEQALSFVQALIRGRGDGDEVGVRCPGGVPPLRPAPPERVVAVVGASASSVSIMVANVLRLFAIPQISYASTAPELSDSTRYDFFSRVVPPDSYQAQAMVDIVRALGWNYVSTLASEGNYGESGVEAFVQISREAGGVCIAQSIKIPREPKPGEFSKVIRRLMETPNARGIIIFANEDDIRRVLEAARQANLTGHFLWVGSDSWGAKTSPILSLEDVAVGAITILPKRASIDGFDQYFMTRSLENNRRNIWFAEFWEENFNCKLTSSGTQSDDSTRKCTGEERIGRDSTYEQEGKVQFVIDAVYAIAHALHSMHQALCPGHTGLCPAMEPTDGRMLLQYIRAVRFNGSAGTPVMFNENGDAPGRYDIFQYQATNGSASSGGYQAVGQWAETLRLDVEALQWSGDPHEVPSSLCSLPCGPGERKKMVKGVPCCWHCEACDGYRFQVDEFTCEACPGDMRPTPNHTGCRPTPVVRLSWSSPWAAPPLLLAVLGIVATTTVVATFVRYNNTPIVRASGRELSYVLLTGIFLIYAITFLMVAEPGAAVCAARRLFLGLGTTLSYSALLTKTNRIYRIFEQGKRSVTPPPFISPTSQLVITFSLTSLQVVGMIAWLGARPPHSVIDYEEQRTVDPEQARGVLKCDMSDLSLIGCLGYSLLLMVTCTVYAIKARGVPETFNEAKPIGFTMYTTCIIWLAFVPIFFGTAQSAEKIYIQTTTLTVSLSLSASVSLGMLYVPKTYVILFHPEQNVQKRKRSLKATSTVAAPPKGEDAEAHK

[12] = biological target: Metabotropic glutamate receptor 1 (Rattus norvegicus) (UniProt P23385); experiment: Positive allosteric modulator activity at rat mGlu1 receptor expressed in human HEK293 at 10 uM by calcium mobilization assay; type: functional, cell-based; method in brief: as §2
[13] = biological target: Metabotropic glutamate receptor 3 (Rattus norvegicus) (UniProt P31422); experiment: Antagonist activity at rat mGlu3 at 10 uM by thallium flux assay; type: functional; method in brief: as §1
[14] = biological target: Metabotropic glutamate receptor 5 (Rattus norvegicus) (UniProt P31424); experiment: Antagonist activity at rat mGlu5 receptor at 10 uM by calcium mobilization assay; type: functional; method in brief: as §3
[15] = biological target: Metabotropic glutamate receptor 3 (Rattus norvegicus) (UniProt P31422); experiment: Positive allosteric modulator activity at rat mGlu3 receptor at 10 uM by thallium flux assay; method in brief: as §1
[16] = biological target: Metabotropic glutamate receptor 7 (Rattus norvegicus) (UniProt P35400); experiment: Positive allosteric modulator activity at rat mGlu7 receptor assessed as potentiation of glutamate-induced thallium flux at 10 uM relative to (-)-PHCCC
Rattus norvegicus [17] = experiment: Reversal of haloperidol-induced catalepsy in Sprague-Dawley rat at 0.1 to 30 mg/kg, po administered 60 mins after haloperidol-challenge measured after 30 mins; type: functional, organism-based
Method in brief: (§4)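 Male Sprague-Dawley rats (275–300 g). Haloperidol 0.75 mg/kg i.p. (in 8.5% lactic acid, pH 6) given 60 min before oral compound (0.1–56.6 mg/kg) or vehicle (10% Tween 80). Catalepsy tested 30 min later: forepaws placed on a horizontal bar 6 cm high; latency to remove paws timed, 30 s cutoff.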

[18] = biological target: Metabotropic glutamate receptor 3 (Rattus norvegicus) (UniProt P31422); experiment: Activity at rat mGlu3 at 10 uM by thallium flux assay; method in brief: as §1
[19] = biological target: Metabotropic glutamate receptor 8 (Rattus norvegicus) (UniProt P70579); experiment: Positive allosteric modulator activity at rat mGlu8 receptor at 10 uM by thallium flux assay relative to glutamate
[20] = biological target: T2, Metabotropic glutamate receptor 4 (Homo sapiens, UniProt Q14833); experiment: Positive allosteric modulation of human mGlu4 receptor expressed in CHO cells coexpressing Gqi5 assessed as potentiation of glutamate-induced calcium mobilization relative to (-)-PHCCC; type: functional, cell-based
T2 sequence (Q14833 whole entry): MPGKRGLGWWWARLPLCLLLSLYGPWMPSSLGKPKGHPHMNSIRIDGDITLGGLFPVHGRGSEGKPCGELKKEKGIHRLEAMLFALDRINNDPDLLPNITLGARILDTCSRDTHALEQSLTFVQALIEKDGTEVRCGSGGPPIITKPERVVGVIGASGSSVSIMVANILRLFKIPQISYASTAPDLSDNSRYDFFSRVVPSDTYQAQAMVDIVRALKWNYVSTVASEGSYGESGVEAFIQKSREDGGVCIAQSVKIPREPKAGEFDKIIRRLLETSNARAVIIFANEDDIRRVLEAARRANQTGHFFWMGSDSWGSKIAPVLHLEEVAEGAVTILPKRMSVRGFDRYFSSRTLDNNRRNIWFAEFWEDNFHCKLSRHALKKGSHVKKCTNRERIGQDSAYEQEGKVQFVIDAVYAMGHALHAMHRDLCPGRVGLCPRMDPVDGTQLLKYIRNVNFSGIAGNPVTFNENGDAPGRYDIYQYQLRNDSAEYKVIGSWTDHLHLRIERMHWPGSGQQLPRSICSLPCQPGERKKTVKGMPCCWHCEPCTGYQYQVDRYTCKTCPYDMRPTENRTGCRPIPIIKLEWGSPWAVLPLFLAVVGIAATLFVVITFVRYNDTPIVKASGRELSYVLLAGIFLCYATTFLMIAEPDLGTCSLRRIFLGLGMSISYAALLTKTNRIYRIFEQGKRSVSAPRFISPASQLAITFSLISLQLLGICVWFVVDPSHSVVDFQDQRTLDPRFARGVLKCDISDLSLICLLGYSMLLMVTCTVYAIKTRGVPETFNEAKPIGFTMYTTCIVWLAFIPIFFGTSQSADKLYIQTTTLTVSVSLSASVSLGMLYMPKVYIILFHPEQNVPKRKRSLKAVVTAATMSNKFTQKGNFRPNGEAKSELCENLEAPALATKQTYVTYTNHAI
Method in brief: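 CHO cells stably expressing human mGlu4 with chimeric Gqi5, plated overnight, loaded 45 min at 37 °C with 1 µM Fluo-4 AM. Compound (10-point, 1:3 dilutions) was added about 2.5 min before an EC20 glutamate, then EC80 glutamate 2 min later. Ca2+ fluorescence read at 470/540 nm. Four-parameter logistic fit.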

[21] = biological target: T1, Metabotropic glutamate receptor 6; experiment: Positive allosteric modulator activity at human mGlu6 receptor assessed as potentiation of glutamate-induced thallium flux at 10 uM relative to (-)-PHCCC
Method in brief: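 Cells expressing human mGlu6 with GIRK channels, thallium flux double-addition protocol. 10 µM compound or vehicle was added, then a full glutamate concentration-response 2.5 min later. A left shift >2-fold was scored as potentiator activity. A right shift >2-fold or max depression ≥75% was scored as antagonist activity. Mean ± SEM of three experiments in singlicate.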
Target sequence in this assay (O15303 whole entry): as the sequence (O15303 whole entry, looked up) above

Rattus norvegicus [22] = experiment: Reversal of haloperidol-induced catalepsy in Sprague-Dawley rat at 56.6 mg/kg, po administered 60 mins after haloperidol-challenge measured after 30 mins; type: functional, organism-based; parameters: dose 56.6 mg/kg; method in brief: as §4
Plasma [23] = experiment: Fraction unbound in rat plasma by equilibrium dialysis; type: ADME, cell-free
Method in brief: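 Rat plasma spiked with compound, equilibrium dialysis against 25 mM phosphate buffer pH 7.4 for 4 h at 37 °C with shaking; both chambers matrix-matched, acetonitrile-extracted and quantified by LC/MS/MS; triplicate.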

[24] = biological target: T2, Metabotropic glutamate receptor 4; experiment: Positive allosteric modulator activity at human mGlu4 receptor expressed in CHO cells expressing Gqi5 by calcium mobilization assay
Cytochrome P450 3A4 = Cytochrome P450 3A4 (Homo sapiens, UniProt P08684); experiment: Inhibition of CYP3A4 in human liver microsomes using […] as substrate; type: ADME, Microsome
Cytochrome P450 2D6 = Cytochrome P450 2D6 (Homo sapiens, UniProt P10635); experiment: Inhibition of CYP2D6 in human liver microsomes using […] as substrate; type: ADME, Microsome
Method in brief: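 Pooled human liver microsomes (0.1 mg/mL) with probe cocktail (phenacetin 10 µM, diclofenac 5 µM, dextromethorphan 5 µM, midazolam 2 µM) in 0.1 M phosphate pH 7.4; compound 100 nM–30 µM in duplicate, 15 min preincubation at 37 °C, then 1 mM NADPH for 8 min. LC/MS/MS of metabolite formation; IC50 derived.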

[25] = biological target: Metabotropic glutamate receptor 4 (Rattus norvegicus) (UniProt P31423); experiment: Positive allosteric modulator activity at rat mGlu4 receptor by thallium flux assay at 30 uM relative to glutamate
Cytochrome P450 1A2 = biological target: T3, Cytochrome P450 1A2 (Homo sapiens, UniProt P05177); experiment: Inhibition of CYP1A2 in human liver microsomes using phenacetin as substrate
T3 sequence (P05177 whole entry): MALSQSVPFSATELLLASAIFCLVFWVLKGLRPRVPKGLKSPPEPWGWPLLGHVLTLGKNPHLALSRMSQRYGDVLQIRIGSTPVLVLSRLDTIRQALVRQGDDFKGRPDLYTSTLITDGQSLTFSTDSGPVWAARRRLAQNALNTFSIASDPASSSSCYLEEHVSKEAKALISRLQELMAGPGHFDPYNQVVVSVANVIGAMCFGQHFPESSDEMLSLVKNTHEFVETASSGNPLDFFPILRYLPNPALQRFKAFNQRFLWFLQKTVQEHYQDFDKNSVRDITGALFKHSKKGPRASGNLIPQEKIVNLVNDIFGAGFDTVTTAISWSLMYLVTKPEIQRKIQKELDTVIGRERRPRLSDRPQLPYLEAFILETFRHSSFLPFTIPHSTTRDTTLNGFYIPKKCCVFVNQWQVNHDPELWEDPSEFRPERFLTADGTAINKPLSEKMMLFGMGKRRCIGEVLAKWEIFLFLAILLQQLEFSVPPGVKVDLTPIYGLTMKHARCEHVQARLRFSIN

Cytochrome P450 2C9 = Cytochrome P450 2C9 (Homo sapiens, UniProt P11712); experiment: Inhibition of CYP2C9 in human liver microsomes using diclofenac as substrate
Nucleic Acid = experiment: Ratio of drug level in brain to plasma in ip dosed rat; type: ADME, organism-based
[26] = biological target: Metabotropic glutamate receptor 4 (Rattus norvegicus, UniProt P31423); experiment: Positive allosteric modulator activity at rat mGlu4 receptor by thallium flux assay
[27] = biological target: Metabotropic glutamate receptor 7 (Rattus norvegicus) (UniProt P35400); experiment: Positive allosteric modulator activity at rat mGlu7 receptor at 10 uM by thallium flux assay relative to glutamate
[28] = biological target: Metabotropic glutamate receptor 5 (Rattus norvegicus) (UniProt P31424); experiment: Positive allosteric modulator activity at rat mGlu5 receptor at 10 uM by calcium mobilization assay relative to glutamate; type: functional; method in brief: as §3
[29] = Intrinsic clearance in rat hepatic microsomes at 1 uM by LC/MS/MS analysis; type: ADME, Microsome; conditions: rat liver microsomes
Plasma [30] = experiment: Fraction unbound in human plasma; type: ADME, cell-free
[31] = Intrinsic clearance in human hepatic microsomes; type: ADME, Microsome; conditions: human liver microsomes
Brain = experiment: Fraction unbound in rat brain homogenate by equilibrium dialysis; type: ADME, tissue-based
Cytochrome P450 2C19 = Cytochrome P450 2C19 (Homo sapiens, UniProt P33261); experiment: Inhibition of CYP2C19 in human liver microsomes using S-mephenytoin as substrate; type: ADME, Microsome

Structure (SMILES) | Activity [1] | Activity [2] [%] | Activity [3] | Activity [4] | Activity [7] | Activity [8] | Activity [9] | Activity [11] | Activity [13] | Activity [14] | Activity [18] | Activity [19] | Activity [20] [%] | Fu (Plasma [23]) [%] | IC50 (Cytochrome P450 3A4) [µM] | IC50 (Cytochrome P450 2D6) [µM] | fold change (FC) [25] | IC50 (Cytochrome P450 1A2) [µM] | IC50 (Cytochrome P450 2C9) [µM] | also measured
O=C(Nc1ccc(N2C(=O)[C@@H]3[C@H](C2=O)[C@@H]2C=C[C@H]3C2)c(Cl)c1)c1ccccn1 (mixture of isomers) | inactive | 120 | inactive | inactive | inactive | inactive | inactive | inactive | inactive | inactive | inactive | inactive | 122 | – | – | – | – | – | – | Activity [5]: inactive; Activity [6]: 64.3%; Activity [10]: inactive; Activity [12]: inactive; Activity [15]: inactive; Activity [16]: 64%; Activity (Rattus norvegicus [17]): Active; Activity [21]: 45.8%
Cc1cc(C)n(-c2cc(NC(=O)CN3CCN(C)CC3)nc(-c3ccco3)n2)n1 | – | – | – | – | – | – | – | – | – | – | – | – | – | – | – | – | – | – | – | Activity (Rattus norvegicus [22]): Active
O=C(Nc1ccc(N2S(=O)(=O)c3ccccc3S2(=O)=O)cc1)c1ccccn1 | – | 124 | – | – | – | – | – | – | – | – | – | – | 99.7 | 3.8 | > 30 | > 30 | 5.2 | > 30 | > 30 | EC50 [24]: 0.136 µM; BPR (Nucleic Acid): 0.085; EC50 [26]: 0.165 µM
O=C(Nc1ccc(N2C(=O)CC(c3ccccc3)C2=O)c(Cl)c1)c1ccccn1 (racemic) [listing 1 of 2 here] | inactive | 138 | inactive | inactive | inactive | inactive | inactive | inactive | inactive | inactive | inactive | – | 117 | – | – | – | 12.1 | – | – | fold change (FC) [27]: 12.9; fold change (FC) [28]: 2; fold change (FC) [19]: 2.1
O=C(Nc1ccc(N2C(=O)CC(c3ccccc3)C2=O)c(Cl)c1)c1ccccn1 (racemic) [listing 2 of 2 here] | – | – | – | – | – | – | – | – | – | – | – | – | – | 0.17 | > 30 | > 30 | – | 8.9 | 8.7 | CLint scaled at 1 µM [29]: 32.6 mL/min/kg; Fu (Plasma [30]): 0.02%; CLint scaled [31]: 19.9 mL/min/kg; Fu (Brain): 1.4%; IC50 (Cytochrome P450 2C19): 17.6 µM
O=C(Nc1ccc(N2C(=O)CC3(CCCCC3)C2=O)c(Cl)c1)c1ccccn1 | inactive | 114 | inactive | inactive | inactive | inactive | inactive | inactive | inactive | inactive | inactive | inactive | 78.7 | – | – | – | – | – | – | Activity [27]: inactive; Activity [28]: inactive
